GSH bead fluor: compound fluoresces at 488/530 nm on GSH beads; actives 0.25% (n = 190,000); AID 1776; GSH beads flow cytometry, compound fluorescence 488/530 nm; stronger effect = higher value; fluorescence (KMESF) at 10 µM; in the data active means fluorescence above about 89;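 further: glutathione beads carrying GST-tagged Bcl family fusion proteins plus one bare bead set; values are compound well signal with DMSO vehicle wells as background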
PKD1 kinase inh: inhibitors of human PKD1 kinase; actives 0.056% (n = 200,000); PKD1 kinase fluorescence polarization assay; inhibition, % (test concentration not listed)
Avidin bead fluor: compound fluoresces at 488/530 nm on avidin beads; AID 1775; actives 0.38% (n = 220,000); fluorescence (KMESF) at 10 µM; compound fluorescence 488/530 nm, flow cytometry; stronger effect = higher value; in the data active means fluorescence above about 47
ABCG2 inh: human ABCG2 inhibition, ABCB1 as counter-screen | IgMXP3 cells, JC-1 efflux, flow cytometry | inhibition, % at 6.6 µM | actives 0.1% (n = 190,000) | AID 1325;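 active means inhibition above 80%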;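 further: 0% = DMSO and 100% = nicardipine control wells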
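Measure – % inhibition of efflux relative to nicardipine and DMSO · Test system – ABCG2 IgMXP3 and barcoded ABCB1 CCRF-Adr cell mix · Control set – nicardipine as high control, DMSO as low control · Compound – one concentration, 6.6 µM final · Signal – flow cytometry of retained JC-1 fluorescence · Timing – 10 min exposure at 25 °C with rotation, no wash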
L major viab: Leishmania major promastigote growth inhibition. actives 9% (n = 200,000). inhibition, % at 10 µM. Leishmania major promastigotes, resazurin fluorescence viability;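 further: promastigotes grown with compound for 44 hours at 28 °C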
ABCB1 inh: inhibitors of human ABCB1 transporter, ABCG2 counter-screen; P08183; CCRF-Adr cells, JC-1 efflux, flow cytometry; inhibition, % at 6.6 µM; actives 0.067% (n = 190,000); in the data active means inhibition above about 40%;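 further: 0% = vehicle and 100% = reference inhibitor; higher value means more JC-1 retained so stronger ABCB1 efflux block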
* marks the source's active call; other numbers are inactive results; . = not tested or not shown. Shown is part of a subset that was picked to be rich in hits. Unless noted, no stated cut-off is given here; in the data, active means inhibition above about 50%; inactive means the rest.

SMILES	GSH bead fluor	PKD1 kinase inh	Avidin bead fluor	ABCG2 inh	L major viab	ABCB1 inh
O=S(=O)(Nc1cccc2cccnc12)c1ccc(S(=O)(=O)N2CCCC2)cc1	11	7	10	0	99*	0
CC(C)Cn1c(/C=C/c2ccccc2)nc2ccccc21	20	6	13	22	46	2
CC1CCCCN1C(=O)N[C@@H](Cc1ccccc1)C(=O)O (some centres not stated)	24	-12	7	-1	51*	0
Cn1c(=O)n(C)c2cc(S(=O)(=O)NCc3ccco3)ccc21	23	-5	176*	6	13	0
COc1ccc(Cl)cc1C(=O)NNC(=O)CN1C(=O)C2CC=CCC2C1=O (configuration not stated)	24	-1	22	1	-8	0
O=C(NC1CCN(Cc2ccccc2)CC1)c1cncc(Br)c1	11	-4	19	4	67*	1
CC(=O)C1=C(C)Nc2ncnn2C1c1ccc(Cl)cc1 (configuration not stated)	41	-8	15	2	-2	1
COc1ccc(S(=O)(=O)Nc2ccc(F)c(Cl)c2)cc1OC	23	-3	20	-2	-5	0
COc1ccc(Cc2nnc(N/N=C/c3ccc(O)cc3)[nH]c2=O)cc1OC	18	-4	12	9	98*	0
NC(N)=N/N=C/c1ccc(OS(=O)(=O)c2ccccc2)cc1	17	0	10	-2	88*	-1
OC(COCc1cccs1)CN1CCN(c2cccc(C(F)(F)F)c2)CC1 (configuration not stated)	11	-9	19	17	84*	1
O=C(COC(=O)c1ccc([N+](=O)[O-])s1)NC(c1ccccc1)c1ccccc1	4	-13	13	3	67*	0
Cn1cccc1C(=O)NC(=O)COC(=O)c1cc(S(=O)(=O)N2CCCCC2)ccc1Cl	14	91*	12	4	-14	1
Cc1cc(C(=O)CN2C(=O)NC3(CCCc4ccccc43)C2=O)c(C)n1C (configuration not stated)	20	0	5	1	7	1
COc1ccc(NC(=O)CN(c2ccc([N+](=O)[O-])cc2)S(=O)(=O)c2ccccc2)cc1	9	-5	1	5	34	6
CCCCC(=O)NC(Nc1ccc(C)cn1)(C(=O)OCC)C(F)(F)F (configuration not stated)	14	-8	10	15	3	0
CCN(CC)S(=O)(=O)c1ccc2oc(C(=O)O)c(C)c2c1	30	-3	13	8	-8	0
C=C1[C@@H](C)C2[C@H](Cc3ccccc3)NC(=O)[C@]23OC(=O)CC[C@H](O)CCC[C@H](C)C/C=C/[C@H]3[C@@H]1O (some centres not stated)	.	.	8	.	.	.
COc1ccc(NC(=O)Nc2cccc(OC)c2)cc1	.	-5	.	.	8	.
c1ccc(-c2ccc(-c3cnc4n3CCCCC4)cc2)cc1	20	0	26	12	99*	0
Cc1ccccc1CN(c1ccc(C(=O)Nc2ccccc2C(=O)NCc2ccco2)cc1)S(C)(=O)=O	13	0	10	2	81*	1
CSc1ccc(CN2CCC(CO)(Cc3ccc(Cl)cc3)CC2)cc1	11	4	11	10	87*	2
CC1CN(CC(=O)N2CCc3[nH]c4ccccc4c3C2)CC(C)O1 (configuration not stated)	12	-4	15	1	-4	0
COC(=O)NCC(c1cccnc1)N1CCN(c2ccccc2F)CC1 (configuration not stated)	12	-2	14	-2	56*	0
C=C(C)CN=C1NN=C(c2cc(C)n(-c3ccc(C)cc3)c2C)CS1	11	-12	11	0	91*	13
SMILES	GSH bead fluor	PKD1 kinase inh	Avidin bead fluor	ABCG2 inh	L major viab	ABCB1 inh
N#CCCNC(=O)CCN1CCOCC1	4	1	7	2	-1	0
O=[N+]([O-])c1ccc(Nc2cccc(F)c2)nc1	17	1	8	3	1	0
O=C(NCCN1CCN(S(=O)(=O)c2ccc([N+](=O)[O-])cc2)CC1)C(=O)Nc1ccccc1	25	-5	152*	0	-3	0
Cc1ccc(C(C)C)c(OCCNS(C)(=O)=O)c1	29	-6	17	2	-2	1
Cc1nc2ccccc2c2c(N)c3ccccc3n12	10	-2	8	-3	51*	-1
O=C(COC(=O)c1cccc(NS(=O)(=O)/C=C/c2ccccc2)c1)Nc1ccccc1OC(F)F	8	-12	3	-2	-6	0
